Common to all, as to format: functional
For assay [1], the system named is Escherichia coli. The assay can be described thus: Antibacterial activity against Escherichia coli (NIHJ JC-2) a sensitive gram-negative bacteria. The method, boiled down: (§1)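 Agar dilution on sensitivity test agar containing serial twofold antibiotic dilutions. Overnight tryptosoy broth cultures were diluted in the same broth to about 10^6 cells/mL, and one loopful was applied with an inoculating device. Plates were incubated at 37 °C for 18-20 h. MIC was taken as the lowest concentration inhibiting visible growth, in micrograms per milliliter.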

The subject of assay [2] is Escherichia coli. The assay can be described thus: Antibacterial activity against Escherichia coli (H) a sensitive gram-negative bacteria. The method, boiled down: as §1
Assay [3] relates to Bacteria. Put plainly: Geometric mean of the four MIC's of different sensitive gram negative bacteria expressed.
A further assay concerns Klebsiella pneumoniae. Put plainly: Antibacterial activity against Kleb. pneumoniae (SRL-1) a sensitive gram-negative bacteria. The method, boiled down:
as §1

Assay [4] relates to Escherichia coli. The assay can be described thus: Antibacterial activity against Escherichia coli (EC-14) a sensitive gram-negative bacteria. The method in brief: as §1
For assay [5], the system named is Bacteria. Put plainly: Geometric mean of the four MIC's of different sensitive gram negative bacteria.

Experimental findings from ChEMBL document CHEMBL1123695, “Synthesis and 3'-substituent effects of some 7 alpha-methoxy-1-oxacephems on antibacterial activity and alkaline hydrolysis rates” (1987) are described below.

SMILES strings stand for the structures. In brackets after ≈: the same amount, converted by molar mass.

Consider `CO[C@@]1(NC(=O)Cc2ccccc2)C(=O)N2C(C(=O)[O-])=C(C[n+]3ccccc3)COC21` (stereo not given in full), for which the MIC in the assay on Escherichia coli [1], against Escherichia coli [2], with Klebsiella pneumoniae and against Escherichia coli [4] was 12.5 µg/mL (≈ 29.5 µM) each time. Moreover, the Geometric mean with Bacteria [3] stood at 29.5 µM.

On to `CO[C@@]1(NC(=O)Cc2ccccc2)C(=O)N2C(C(=O)[O-])=C(COC(N)=O)COC21.[Na+]` (stereo not given in full), for which the MIC (in general, the lowest concentration that inhibits growth of the organism) in the assay on Escherichia coli [1] amounted to 3.13 µg/mL; against Escherichia coli [2], 0.78 µg/mL; in the assay with Klebsiella pneumoniae, 3.13 µg/mL; with Escherichia coli [4] it was 0.78 µg/mL. Further, the Geometric mean in the assay on Bacteria [3] came out at 3.66 µM.

On to `CO[C@@]1(NC(=O)Cc2ccccc2)C(=O)N2C(C(=O)[O-])=C(CSc3nnnn3C)CO[C@@H]21.[Na+]`, for which the MIC against Escherichia coli [1] worked out at 0.78 µg/mL; against Escherichia coli [2] it was 0.1 µg/mL; against Klebsiella pneumoniae it was 0.39 µg/mL; in the assay on Escherichia coli [4], 0.39 µg/mL. The compound further had a Geometric mean with Bacteria [3] of 0.684 µM.

Regarding `CO[C@@]1(NC(=O)Cc2ccccc2)C(=O)N2C(C(=O)[O-])=C(CO)CO[C@@H]21.[Na+]`, the MIC against Escherichia coli [1] stood at 100 µg/mL; against Escherichia coli [2] it was 25 µg/mL; in the assay on Klebsiella pneumoniae, 50 µg/mL; in the assay with Escherichia coli [4] it was 50 µg/mL. The compound also displayed a Geometric mean in the assay on Bacteria [3] of 130 µM.

With `COCC1=C(C(=O)[O-])N2C(=O)[C@](NC(=O)Cc3ccccc3)(OC)[C@H]2OC1.[Na+]`, the MIC was found to be 200 µg/mL against Escherichia coli [1], 25 µg/mL against Escherichia coli [2], 50 µg/mL in the assay with Klebsiella pneumoniae and 100 µg/mL with Escherichia coli [4]. Moreover, the Geometric mean in the assay on Bacteria [3] stood at 178 µM.

On to `CO[C@@]1(NC(=O)Cc2ccccc2)C(=O)N2C(C(=O)[O-])=C(CC#N)CO[C@@H]21.[Na+]`, for which the MIC with Escherichia coli [1] worked out at 50 µg/mL; against Escherichia coli [2], 12.5 µg/mL; in the assay on Klebsiella pneumoniae, 25 µg/mL; against Escherichia coli [4] it was 25 µg/mL. In addition, the Geometric mean with Bacteria [3] is 63.6 µM.

For the compound `CO[C@@]1(NC(=O)Cc2ccccc2)C(=O)N2C(C(=O)[O-])=C(COC(C)=O)CO[C@@H]21.[Na+]`, the MIC was found to be 3.13 µg/mL against Escherichia coli [1], 0.78 µg/mL with Escherichia coli [2], 1.56 µg/mL against Klebsiella pneumoniae and 3.13 µg/mL against Escherichia coli [4]. Further, in the assay on Bacteria [3], the Geometric mean is 4.36 µM.

In the case of `CO[C@@]1(NC(=O)Cc2ccccc2)C(=O)N2C(C(=O)[O-])=C(C)CO[C@@H]21.[Na+]`, the Geometric mean with Bacteria [5] turned out to be 323 µM. Also, the MIC came out at 200 µg/mL in the assay with Escherichia coli [1], 100 µg/mL against Escherichia coli [2], 100 µg/mL in the assay on Klebsiella pneumoniae and 100 µg/mL against Escherichia coli [4].

As for `CO[C@@]1(NC(=O)Cc2ccccc2)C(=O)N2C(C(=O)[O-])=C(CSC)CO[C@@H]21.[Na+]`, the MIC against Escherichia coli [1] is greater than 400 µg/mL; against Escherichia coli [2], 50 µg/mL; with Klebsiella pneumoniae, 100 µg/mL; with Escherichia coli [4] it was 200 µg/mL. Also, the Geometric mean in the assay with Bacteria [3] worked out at 406 µM.
